{
  "source": "BindingDB's records for doi:10.1021/jm015578d",
  "about": "(Sapienza University of Rome, 2002)",
  "biological_target": "T1, Amine oxidase [flavin-containing] A (Bos taurus, UniProt P21398)",
  "T1 sequence (P21398 whole entry)": "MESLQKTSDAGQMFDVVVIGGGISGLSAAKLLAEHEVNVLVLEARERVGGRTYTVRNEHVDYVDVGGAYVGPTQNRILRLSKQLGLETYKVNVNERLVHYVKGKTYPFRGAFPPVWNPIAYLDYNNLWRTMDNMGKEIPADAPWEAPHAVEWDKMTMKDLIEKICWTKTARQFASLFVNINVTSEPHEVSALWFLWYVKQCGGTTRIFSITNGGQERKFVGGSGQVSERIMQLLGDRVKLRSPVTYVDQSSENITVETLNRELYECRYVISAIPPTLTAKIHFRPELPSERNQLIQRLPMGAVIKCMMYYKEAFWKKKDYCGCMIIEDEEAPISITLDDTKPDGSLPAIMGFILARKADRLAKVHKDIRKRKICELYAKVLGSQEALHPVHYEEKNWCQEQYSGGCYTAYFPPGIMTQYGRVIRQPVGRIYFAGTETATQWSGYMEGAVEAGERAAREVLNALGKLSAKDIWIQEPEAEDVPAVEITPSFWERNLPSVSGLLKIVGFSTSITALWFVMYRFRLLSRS",
  "experiment": "Inhibition of bovine brain mitochondrial Monoamine oxidase A (MAO-A) compared to toloxatone",
  "procedure,_shortened": "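Bovine brain mitochondria were isolated by the Basford method. To isolate MAO-A, fractions were preincubated 30 min at 38 °C with 1 μM L-deprenyl. Inhibitors in DMSO were preincubated 30 min, then kynuramine substrate was added, with 30 min further incubation. Product was read fluorimetrically and Ki values derived.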",
  "data": [
    {"smiles": "O=C1O[C@@H](CO)CN1n1cccc1", "values": [
      {"measurement": "Ki", "value": 270, "unit": "nM"}
    ]}
  ]
}
